Measured values reported in ChEMBL document CHEMBL4825683, “Synthesis and approbation of new neuroprotective chemicals of pyrrolyl- and indolylazine classes in a cell model of Alzheimer's disease” (Eur J Med Chem, 2021).
Active and inactive are the calls of the source. The rule behind the calls is not given here.

How the values were obtained:
[1] = molecular target: T1, Heat shock factor protein 1 (Homo sapiens) (UniProt Q00613); assay: Activation of Hsf1 in human MSC-NEU cells assessed as increase in HSP70 substrate-binding chaperone activity at 1 uM incubated for 24 hrs by protein-protein interaction assay relative to control; type: cell-based; conditions: MSC-NEU cell, filed as activator
T1 sequence (whole entry): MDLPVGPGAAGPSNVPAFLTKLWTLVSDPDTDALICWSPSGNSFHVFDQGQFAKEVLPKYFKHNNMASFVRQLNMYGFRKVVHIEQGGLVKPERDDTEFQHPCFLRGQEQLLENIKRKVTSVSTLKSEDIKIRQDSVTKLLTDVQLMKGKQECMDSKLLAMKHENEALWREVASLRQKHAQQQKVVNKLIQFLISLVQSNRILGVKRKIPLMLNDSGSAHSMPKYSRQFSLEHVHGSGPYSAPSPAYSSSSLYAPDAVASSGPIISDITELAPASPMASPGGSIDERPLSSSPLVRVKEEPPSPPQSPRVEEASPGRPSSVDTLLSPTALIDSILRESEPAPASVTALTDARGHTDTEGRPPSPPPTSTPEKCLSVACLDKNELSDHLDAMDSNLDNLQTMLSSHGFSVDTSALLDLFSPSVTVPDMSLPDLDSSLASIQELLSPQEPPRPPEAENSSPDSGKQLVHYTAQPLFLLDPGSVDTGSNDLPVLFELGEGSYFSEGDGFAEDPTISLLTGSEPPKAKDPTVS
Outline: (§1)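 MSC-NEU cells: human dental-pulp mesenchymal stem cells (MSC-DP) grown in DMEM/F12 with 10% FBS, 100 units/mL penicillin and 0.1 mg/mL streptomycin at 37 °C, 5% CO2. They were then reprogrammed to a neuronal phenotype over 5 days in Neurobasal medium with B27 supplement, 3% FBS and the same antibiotics.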

[2] = molecular target: T1, Heat shock factor protein 1 (Homo sapiens); assay: Activation of Hsf1 in human MSC-NEU cells assessed as induction of HSP90 accumulation at 1 uM incubated for 24 hrs by Western blotting analysis relative to control; type: cell-based; conditions: MSC-NEU cell; for fold change (FC): filed as activator; outline: as §1
[3] = molecular target: T1, Heat shock factor protein 1 (Homo sapiens); assay: Activation of Hsf1 in human MSC-NEU cells assessed as induction of HSP70 accumulation at 1 uM incubated for 24 hrs by Western blotting analysis relative to control; type: cell-based; conditions: MSC-NEU cell, filed as activator; outline: as §1
[4] = Cytotoxicity against human MSC-NEU cells assessed as reduction in cell viability measured after 48 hrs by MTT assay; type: cell-based; conditions: read-out: LC50
Outline: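 Human dental pulp mesenchymal stem cells (MSC-DP) were grown in DMEM/F12 with 10% FBS, penicillin and streptomycin at 37 °C and 5% CO2. They were then reprogrammed to a neuronal phenotype (MSC-NEU) over 5 days in Neurobasal medium with B27 supplement, 3% FBS and antibiotics.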

[5] = molecular target: T1, Heat shock factor protein 1 (Homo sapiens); assay: Activation of Hsf1 in human HEK293 cells transfected with Hsp70.1pr-luc plasmid at 1 uM incubated for 24 hrs by luciferase reporter gene based luminescence assay; type: cell-based; conditions: filed as activator
[6] = Inhibition of amyloid beta(1 to 42)-induced apoptosis in human MSC-NEU cells assessed as reduction in caspase-3 activity at 1 uM measured after 24 hrs by fluorescence based analysis relative to control; type: functional, MSC-NEU cell; outline: as §1
[7] = Inhibition of amyloid beta (1 to 42)-induced cellular senescence in human MSC-NEU cells assessed as reduction in beta-galactosidase activity at 1 uM measured after 48 hrs by X-Gal staining based analysis relative to control; type: functional, MSC-NEU cell; outline: as §1
[8] = Inhibition of amyloid beta(1 to 42)-induced apoptosis in human MSC-NEU cells at 1 uM measured after 24 hrs by AnnexinV-Alexafluor647/propidium iodide staining based flow cytomtery relative to control; type: functional, MSC-NEU cell; outline: as §1
[9] = Neuroprotective activity against amyloid beta (1 to 42)-stimulated human MSC-NEU cells assessed as increase in cell index incubated for 48 hrs by xCELLigence RTCA analysis; type: functional; outline: as §1

| SMILES | fold change (FC) [1] | Activity [2] | fold change (FC) [3] | CC50 at 48 h [4] | Activity [5] | fold change (FC) [6] | fold change (FC) [7] | fold change (FC) [8] | Activity [9] | fold change (FC) [2] |
| --- | --- | --- | --- | --- | --- | --- | --- | --- | --- | --- |
| Brc1ccc2[nH]cc(-c3ncnc4ccccc34)c2c1 | 1.3 | inactive | 1.9 | 279 µM | Active | 2.51 | 1.04 | 4.2 | 10% | – |
| O=c1[nH]c2ccccc2nc1-c1ccc(-c2ccccc2)[nH]1 | 1.3 | – | 1.6 | 494 µM | Active | 2.12 | 1.12 | 4.2 | 10% | 1.85 |
| Clc1nccc(-c2c[nH]c3ccc(Br)cc23)n1 | 1.3 | – | 2.7 | 316 µM | Active | 2.04 | 1.17 | 4.2 | 10% | 1.6 |
| C[n+]1c2ccccc2c(-c2c[nH]c3ccc(O)cc23)c2ccccc21.[I-] | 1.3 | – | 2.2 | > 1000 µM | Active | 2.24 | 1.22 | 4.2 | 10% | 2.1 |
